Test results from article PMC8183215 (Journal for Immunotherapy of Cancer, 2021).
Residues, ends and D or L forms follow the SMILES beside them.

Assay: In vitro plasma stability
Type: in vitro ADME
Conditions: rat, pH 7.4
How it was run: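 Test compound prepared as a 1000 ng/mL stock in 0.01 M Tris-HCl (pH 7.4), then mixed in equal volume with rat plasma and incubated at 37 °C. Samples were taken at 0, 2, 5, 10, 30 and 60 min, and methanol was added to precipitate protein. After centrifugation at 12 000 rpm for 15 min and a second spin of the supernatant, UPLC-MS peak areas gave the half-life.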

SMILES | half-life at 500 ng/mL
CC[C@H](C)[C@H](NC(=O)[C@@H](N)[C@@H](C)O)C(=O)N[C@@H](Cc1c[nH]c2ccccc12)C(=O)N[C@@H](CCSC)C(=O)N[C@@H](CC(C)C)C(=O)N[C@@H](CC(C)C)C(=O)N[C@@H](CCSC)C(=O)N[C@@H](CC(C)C)C(=O)N[C@@H](CCC(N)=O)C(=O)O [peptide 2] (H-TIWMLLMLQ-OH) | ~5 min
CC(C)C[C@H](NC(=O)[C@H](CCCCN)NC(=O)[C@H](CCCNC(=N)N)NC(=O)[C@@H]1CCCN1C(=O)[C@H](CCC(=O)O)NC(=O)CNC(=O)[C@H](Cc1ccc(O)cc1)NC(=O)[C@H](C)NC(=O)[C@@H](N)CO)C(=O)O [peptide 1] (H-SAYGEPRKL-OH; N-terminus and C-terminus assumed) | ~5 min
